Assay results taken from ChEMBL document CHEMBL1125241, “Structure-activity relationship of quinazolinedione inhibitors of calcium-independent phosphodiesterase” (J Med Chem, 1991).

How the values were obtained:
Mus musculus [1] = organism: Mus musculus; experiment: Inhibition of reserpine-induced hypothermia in mice by peroral dose; format: functional; conditions: po, read-out: MED
In short: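 Mice were housed at 18–20 °C, given reserpine 2 mg/kg sc, and kept there 18 h. Rectal temperature was then taken, followed by saline or drug po. Temperatures were re-measured, typically at 0.5, 1.0, 2.0 and 14 h. The value is the minimal effective dose (mg/kg po) that inhibits hypothermia.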

Mus musculus [2] = organism: Mus musculus; experiment: Inhibition of immobility in mouse forced swim test by peroral dose; format: functional; conditions: po, read-out: MED
In short: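 Compounds were dissolved in saline and given po to mice at 1 mL/100 g. One hour later, mice were put in 1-L beakers of water at 22–24 °C, deep enough that tails could not touch the bottom. Observation followed a 2-min habituation.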

[3] = Inhibition of phosphodiesterase 4 from guinea pig lung; parameters: species or system Cavia porcellus
In short: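 Guinea pig lung was homogenized in Bistris buffer (pH 6.5) with 50 μM final PMSF and centrifuged at 12000g at 4 °C. The supernatant went onto DEAE-Sepharose and was eluted with a 0.05–1.0 M sodium acetate gradient, pooling rolipram-sensitive fractions. The assay used 50 mM Tris/10 mM MgCl₂ (pH 7.5) and 1 μM final [³H]cAMP, with compound added in 4% DMSO, for 10 min at 37 °C. Reaction was stopped by boiling; [³H]5'-AMP was separated on boronate gel and counted. IC₅₀ came from 4 log concentrations, each in triplicate.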

Rattus norvegicus [4] = experiment: Percentage inhibition of carrageenan-induced rat foot edema at a dose of 32 mg/kg when administered perorally (po).; format: functional
In short: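 Rats were dosed po, and 1 h later 0.05 mL of 2-week-old 1% carrageenan in distilled water was injected into the plantar tissue. Paw volume was measured immediately and 3 h after injection. The increase in foot volume was the individual response.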

Rattus norvegicus [5] = experiment: Percentage inhibition of carrageenan-induced rat foot edema at a dose of […] when administered perorally (po).; format: functional; conditions: dose 3.2 mg/kg

COC(=O)c1cccc(-n2c(=O)n(Cc3ccccc3)c(=O)c3ccccc32)c1
minimal effective dose (Mus musculus [1]): 100 µg/kg | minimal effective dose (Mus musculus [2]): > 32000 µg/kg | IC50 [3]: 0.23 µM | inhibition in vivo at 32 mg/kg (Rattus norvegicus [4]): 25%

COC(=O)c1cccc(-n2c(=O)n(CC3CC4CCC3C4)c(=O)c3cccnc32)c1 (stereo not drawn)
minimal effective dose (Mus musculus [1]): 1 µg/kg | minimal effective dose (Mus musculus [2]): 1000 µg/kg | IC50 [3]: 0.89 µM

COc1ccc(C2CNC(=O)C2)cc1OC1CCCC1 (stereo not drawn) [ROLIPRAM]
minimal effective dose (Mus musculus [1]): 0.03 µg/kg | minimal effective dose (Mus musculus [2]): 1780 µg/kg | IC50 [3]: 0.59 µM | inhibition in vivo at 32 mg/kg (Rattus norvegicus [4]): 41%

COC(=O)c1cccc(-n2c(=O)n(CC3CCCC3)c(=O)c3cccnc32)c1
minimal effective dose (Mus musculus [1]): 3 µg/kg | minimal effective dose (Mus musculus [2]): 1000 µg/kg | IC50 [3]: 1.52 µM

CCn1c(=O)c2cccnc2n(-c2cccc(C(=O)OC)c2)c1=O
IC50 [3]: 25.9 µM

COC(=O)c1cccc(-n2c(=O)n(Cc3ccccc3)c(=O)c3cccnc32)c1
minimal effective dose (Mus musculus [1]): 10 µg/kg | minimal effective dose (Mus musculus [2]): 10 µg/kg | inhibition in vivo at […] (Rattus norvegicus [5]): 50%

CCn1c(=O)c2ccccc2n(-c2cccc([N+](=O)[O-])c2)c1=O [NITRAQUAZONE]
minimal effective dose (Mus musculus [1]): 1 µg/kg | minimal effective dose (Mus musculus [2]): 3200 µg/kg | IC50 [3]: 11.4 µM | inhibition in vivo at […] (Rattus norvegicus [5]): 43%

CCn1c(=O)c2ccccc2n(-c2cccc(C(=O)OC)c2)c1=O
IC50 [3]: 3.8 µM | inhibition in vivo at 32 mg/kg (Rattus norvegicus [4]): 19%

COC(=O)c1cccc(-n2c(=O)[nH]c(=O)c3ccccc32)c1
minimal effective dose (Mus musculus [1]): < 320 µg/kg | IC50 [3]: > 100 µM | inhibition in vivo at 32 mg/kg (Rattus norvegicus [4]): 5%

CNC(=O)c1cccc(-n2c(=O)n(Cc3ccccc3)c(=O)c3ccccc32)c1
IC50 [3]: 21.4 µM
